The results in this text go back to ChEMBL document CHEMBL5096231, “Covalently Conjugated NOD2/TLR7 Agonists Are Potent and Versatile Immune Potentiators” (J Med Chem, 2022).

A short description of data set [1]: Induction of activation of human CD56+ CD3- NK cells co-cultured with human PBMC cells assessed as increase in CD107a expression at 1 uM incubated for 24 hrs by flow cytometry analysis (reference value: 1.5%). The data set is classed as functional, Natural killer cell. On the technique in general: A flow cytometer gives signals particle by particle.
In data set [2] the test system is PBMC. The experiment in a line: Upregulation of IL12B gene transcription in human PBMC cells at 1 uM incubated for 18 hrs by KEGG analysis. The data set is classed as functional, cell-based. In short, it runs like this: (§1)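 PBMCs from three donors (2 × 10^6 cells/mL) exposed to 1 μM compound or 0.1% DMSO for 18 h at 37 °C. mRNA isolated, amplified, sequenced. DESeq2 differential expression, FDR <0.05 and fold change >2 or <0.5 versus vehicle; gene lists used for Metascape/KEGG enrichment.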

The test system of the next data set is Mus musculus. The experiment in a line: Immuno-adjuvant activity in NIH/OlaHsd mouse assessed as increase in ovalbumin specific IgG production in sera at 50 ug, sc administered on day 0 and as booster dose on day 21 and 28 measured 7 days post last dose by ELISA. In kind it is functional, organism-based. The conditions noted are these: dose 50.0 µg, time 35.0 day. (In general: ELISA stands for enzyme-linked immunosorbent assay.)

In data set [3] the test system is PBMC. The experiment in a line: Immunostimulatory activity in human PBMC cells assessed as increase in IL-8 production at 1 uM incubated for 18 hrs by flow cytometry analysis. In kind it is functional, cell-based. In short, it runs like this:
(§2)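 PBMCs at 1 × 10^6 cells/mL treated with compound (1 μM), LPS (1 μg/mL) or 0.1% DMSO vehicle; cell-free supernatants collected after 18 h at 37 °C, 5% CO2. Cytokines quantified by human inflammatory cytokine bead array on flow cytometry with recombinant standard curves. Four independent experiments, mean ± SEM.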

The test system of data set [4] is PBMC. The data set is described as follows: Upregulation of CXCL10 gene transcription in human PBMC cells at 1 uM incubated for 18 hrs by KEGG analysis. The data set is classed as functional, cell-based. In short, it runs like this:
as §1

Data set [5] concerns PBMC. The data set is described as follows: Upregulation of IL-26 gene transcription in human PBMC cells at 1 uM incubated for 18 hrs by KEGG analysis. In kind it is functional, cell-based. Summed up: as §1
Data set [6] can be described thus: Cytotoxicity against HEK-Blue hNOD2 cells assessed as reduction in metabolic activity at 10 uM incubated for 18 hrs by MTS assay. In kind it is toxicity, cell-based. The conditions noted are these: human, hek-blue hnod2, 18 h. In short, it runs like this:
(§3)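 Cells (HEK-Blue NOD2, RAW-Blue or freshly isolated human PBMCs) seeded in duplicate and exposed to 10 μM compound or 0.1% DMSO vehicle for 18 h at 37 °C, 5% CO2. Metabolic activity then measured by CellTiter 96 AQueous One (MTS) assay.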

The nature of data set [7]: Cytotoxicity against mouse RAW-Blue cells assessed as reduction in metabolic activity at 10 uM incubated for 18 hrs by MTS assay. In kind it is toxicity, cell-based. In short, it runs like this: as §3
Another data set deals with CD8-positive T cell. The data set is described as follows: Induction of mouse ovalbumin specific CD8-positive T cell activation assessed as increase in IL-6 expression at 1 uM preincubated for 18 hrs with mouse BDMC cells in presence of ovalbumin followed by washout and further coincubated with CD4+ T cells and measured after 72 hrs. In kind it is functional, cell-based. In short, it runs like this: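 Supernatants taken after the 72 h coculture of washed BMDCs (18 h pretreatment with 1 μM compound, LPS 1 μg/mL or vehicle, plus OVA 50 μg/mL) with OT-II CD4+ or OT-I CD8+ T cells. Cytokines measured by mouse Th1/Th2/Th17 cytometric bead array. Duplicates of two independent experiments, mean ± SEM.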

A short description of data set [8]: Cytotoxicity against human PBMC cells assessed as reduction in metabolic activity at 10 uM incubated for 18 hrs by MTS assay. The data set is classed as toxicity, cell-based. Summed up: as §3
On the technique in general: Tetrazolium assays rely on reduction of a dye to a coloured formazan, in cell work by metabolically active cells.

Data set [9] can be described thus: Induction of mouse ovalbumin specific CD4+ T cell activation assessed as increase in CD25 expression at 1 uM preincubated for 18 hrs with mouse BDMC cells in presence of ovalbumin followed by washout and further coincubated with CD4+ T cells and measured after 72 hrs by flow cytometry analysis (reference value: 10.9%). In kind it is functional, CD4+ve Th. In short, it runs like this:
(§4)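 C57BL/6 BMDCs (GM-CSF 7 days, >90% CD11c+) pulsed 18 h with 1 μM compound, LPS 1 μg/mL or 0.1% DMSO plus OVA 50 μg/mL, washed. 1 × 10^4 BMDCs cocultured 72 h with 5 × 10^4 CFSE-labelled OT-II CD4+ or OT-I CD8+ T cells. Flow: live Thy1.2+ CD4+ or CD8+ cells scored as CD25+ CFSElow. Duplicates of two experiments.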

Data set [10] deals with PBMC. The data set is described as follows: Upregulation of CXCL11 gene transcription in human PBMC cells at 1 uM incubated for 18 hrs by KEGG analysis. In kind it is functional, cell-based. Summed up:
as §1

Data set [11] is described as follows: Induction of mouse ovalbumin specific CD8-positive T cell activation assessed as increase in CD25 expression at 1 uM preincubated for 18 hrs with mouse BDMC cells in presence of ovalbumin followed by washout and further coincubated […] and measured after 72 hrs by flow cytometry analysis (reference value: 12.6%). The data set is classed as functional. In short, it runs like this:
as §4

Data set [12] is described as follows: Induction of activation of human CD56+ CD3- NK cells co-cultured with human PBMC cells assessed as increase in IFN-gamma expression at 1 uM incubated for 24 hrs by flow cytometry analysis (reference value: 0.04%). In kind it is functional, Natural killer cell.
Data set [13] has as its system PBMC. The data set is described as follows: Immunostimulatory activity in human PBMC cells assessed as increase in IL12p70 production at 1 uM incubated for 18 hrs by flow cytometry analysis. The data set is classed as functional, cell-based. In short, it runs like this: as §2

Each structure is given as a SMILES string. The source made the active and inactive calls. No cut-off for these calls is given here.

Take `CCCCOc1nc(N)c2nc(O)n(Cc3ccc(C(=O)NCCOCCNC(=O)CC[C@@H](NC(=O)[C@@H](NC(=O)CNC(=O)/C=C/c4ccc(O)c(OC)c4)C(C)C)C(=O)OCC)cc3)c2n1`: the Activity in data set [1] is 4.7%; in data set [6], “Non-Toxic”; in data set [7], “Non-Toxic”; in data set [8] it was “Non-Toxic”; in [9], 28.9%; in data set [11], 54.5%. In addition, the Activity in data set [12] is listed as 4.5%. In addition, the outcome in the data set with PBMC [2], in the data set on Mus musculus, in the data set with PBMC [3], with PBMC [4], in the data set on PBMC [5] and in the data set with CD8-positive T cell was Active. For the same compound, the outcome with PBMC [10] and in the data set with PBMC [13] was Active.
